We go through five molecules from PMC10694828 (RSC Advances, 2023).

SMILES strings stand for the structures.

In one data set the target is T1, recombinant human MAO-A (Homo sapiens, UniProt P21397).
T1 sequence (P21397 1-527): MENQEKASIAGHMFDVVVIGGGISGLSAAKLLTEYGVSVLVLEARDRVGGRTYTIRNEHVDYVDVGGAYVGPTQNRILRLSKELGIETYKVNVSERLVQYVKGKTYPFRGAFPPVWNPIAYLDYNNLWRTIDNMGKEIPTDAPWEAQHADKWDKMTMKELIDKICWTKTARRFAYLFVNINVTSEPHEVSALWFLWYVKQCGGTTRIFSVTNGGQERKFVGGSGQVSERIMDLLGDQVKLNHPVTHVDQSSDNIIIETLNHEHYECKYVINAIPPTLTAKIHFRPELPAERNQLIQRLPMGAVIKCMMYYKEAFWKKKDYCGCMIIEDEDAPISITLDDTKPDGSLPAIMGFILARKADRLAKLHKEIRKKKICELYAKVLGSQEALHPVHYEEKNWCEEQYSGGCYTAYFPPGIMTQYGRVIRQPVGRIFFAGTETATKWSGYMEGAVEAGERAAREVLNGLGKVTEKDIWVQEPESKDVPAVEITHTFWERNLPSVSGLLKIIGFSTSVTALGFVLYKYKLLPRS
The data set can be described thus: MAO-A inhibition, continuous assay with kynuramine. It is filed as biochemical. Particulars: for remaining activity at 10 µM: read-out: Residual activity at 10 μM (%) MAO-A.

The target of data set [1] is T2, MAO-B (Homo sapiens, UniProt P27338).
T2 sequence (P27338 1-520): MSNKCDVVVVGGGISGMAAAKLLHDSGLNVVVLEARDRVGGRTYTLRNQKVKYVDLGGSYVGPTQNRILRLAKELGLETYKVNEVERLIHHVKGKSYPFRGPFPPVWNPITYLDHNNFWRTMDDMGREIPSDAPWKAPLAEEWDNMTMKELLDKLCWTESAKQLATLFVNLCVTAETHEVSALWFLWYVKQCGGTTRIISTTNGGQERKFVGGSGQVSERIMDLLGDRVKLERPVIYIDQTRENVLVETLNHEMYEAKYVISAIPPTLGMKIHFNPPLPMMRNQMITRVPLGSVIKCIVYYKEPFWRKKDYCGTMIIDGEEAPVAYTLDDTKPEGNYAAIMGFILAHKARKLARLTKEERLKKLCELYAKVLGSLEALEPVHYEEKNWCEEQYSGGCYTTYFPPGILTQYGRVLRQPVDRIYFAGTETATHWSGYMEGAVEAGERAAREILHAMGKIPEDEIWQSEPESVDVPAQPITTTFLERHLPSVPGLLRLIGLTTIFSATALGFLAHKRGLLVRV
The data set can be described thus: MAO-B inhibition, continuous assay with benzylamine. It is filed as biochemical. Particulars: for SI (selectivity index for MAO-B compared to MAO-A): (IC50 of MAO-A)/(IC50 of MAO-B); for remaining activity at 10 µM: read-out: Residual activity at 10 μM (%) MAO-B.

A further data set can be described thus: PAMPA for BBB permeation. The format is in vitro ADME. Particulars: for Papp: PAMPA; for Experimental Pe / Prediction (CNS permeation): PAMPA-BBB. Put shortly:
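Passive BBB permeation by PAMPA on a filter membrane with 0.45 micron pores, 125 microns thick. Drug concentrations in donor, receiver and reference wells were measured by UV spectroscopy. Pe (10−6 cm s−1) was calculated as […]. Pe > 4.00 was classed CNS+ (high permeation).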

In data set [2] the target is T2, MAO-B. The data set can be described thus: Enzyme kinetics of MAO-B inhibition. It is filed as biochemical. Particulars: for Inhibition type for MAO-B: Lineweaver–Burk plots. In outline: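 Recombinant human MAO-B. Activity was followed continuously by absorbance at 250 nm with benzylamine as substrate at five concentrations (0.0375–0.60 […]). Three inhibitor concentrations were tested against each substrate level. The inhibition pattern and Ki came from Lineweaver–Burk plots and from secondary plots of slope versus inhibitor concentration.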

The target of data set [3] is T2, MAO-B. As to the kind of experiment: Reversibility of MAO-B inhibition by dialysis. The format is biochemical. Particulars: for Reversibility of MAO-B inhibition: dialysis; for Relative MAO-B activity, undialyzed (AU) / Relative MAO-B activity, dialyzed (AD): ~2.0 times IC50, 30 min preincubation; for Relative MAO-B activity, dialyzed (AD): dialyzed 6 h with two buffer changes.

Usually IC50 stands for the concentration that inhibits the measured activity by half. The Papp is the rate of passage across a membrane or cell layer, normalised by area and donor concentration. What is called Ki is a dissociation constant, usually derived from enzyme kinetics or from competition with a known ligand. A high value points to weaker binding.

Consider `O=C1Nc2ccc(F)cc2C1=NN=Cc1ccc(OCc2ccccc2)cc1` [ISB3], for which, on recombinant human MAO-A, the 50% inhibitory concentration (IC50) is greater than 40000 nM and the remaining activity at 10 µM is 74.5 ± 0.95%. In addition, on MAO-B [1], the 50% inhibitory concentration (IC50) was 13900 ± 204 nM, the “SI (selectivity index for MAO-B compared to MAO-A)” value was greater than 2.87 and the remaining activity at 10 µM was 59.6 ± 1.11%.
With `O=C1Nc2ccccc2/C1=N/N=Cc1ccc(OCc2cccc(F)c2)cc1` [ISFB1, (3Z)-3-((4-((3-fluorobenzyl)oxy)benzylidene)hydrazineylidene)indolin-2-one], in the data set “PAMPA for BBB permeation”, the Papp stood at 4.09 ± 0.24 ×10⁻⁶ cm/s, the “Experimental Pe” value was “higher than 4.0 ×10^−6 cm s^−1” and the “Prediction (CNS permeation)” value was “CNS+ (Pe (10^−6 cm s^−1) > 4.00: CNS+ (high permeation))”. Moreover, on MAO-B [2], the inhibition constant Ki came out at 69 ± 25 nM and the “Inhibition type for MAO-B” value is reported as “competitive”. Further, on recombinant human MAO-A, the IC50 was 678 ± 6 nM and the remaining activity at 10 µM amounted to 4.17 ± 0.32%. Also, on MAO-B [3], the “Reversibility of MAO-B inhibition” value is reported as “reversible”; the “Relative MAO-B activity, undialyzed (AU)” value is 31.42%; the “Relative MAO-B activity, dialyzed (AD)” value is 79.32%. Further, on MAO-B [1], the half-maximal inhibitory concentration (IC50) was found to be 135 ± 2 nM and the remaining activity at 10 µM was -3.03 ± 0.24%.
On to `O=C1Nc2ccccc2C1=NN=Cc1cccc(OCc2ccccc2)c1` [ISBB1], for which, on recombinant human MAO-A, the IC50 was found to be 1570 ± 48 nM and the remaining activity at 10 µM was found to be 4.84 ± 1.61%. Moreover, on MAO-B [1], inhibition was half-maximal at 540 ± 29 nM (IC50), the “SI (selectivity index for MAO-B compared to MAO-A)” value is 2.91 and the remaining activity at 10 µM came to 1.99 ± 0.86%.
With `O=C1Nc2ccccc2/C1=N/N=Cc1ccc(OCc2ccccc2)cc1` [ISB1, (3Z)-3-((4-(benzyloxy)benzylidene)hydrazineylidene)indolin-2-one], in the data set “PAMPA for BBB permeation”, the apparent permeability coefficient (Papp) was 4.93 ± 0.13 ×10⁻⁶ cm/s, the “Experimental Pe” value was “higher than 4.0 ×10^−6 cm s^−1” and the “Prediction (CNS permeation)” value is on record as “CNS+ (Pe (10^−6 cm s^−1) > 4.00: CNS+ (high permeation))”. In addition, at MAO-B [2], the inhibition constant (Ki) stood at 55 ± 10 nM and the “Inhibition type for MAO-B” value is on record as “competitive”. Besides, at recombinant human MAO-A, the IC50 came out at 6824 ± 49 nM and the remaining activity at 10 µM turned out to be 38.78 ± 0.25%. On MAO-B [3], the “Reversibility of MAO-B inhibition” value was “reversible”; the “Relative MAO-B activity, undialyzed (AU)” value turned out to be 31.61%; the “Relative MAO-B activity, dialyzed (AD)” value worked out at 83.77%. Further, at MAO-B [1], inhibition was half-maximal at 124 ± 7 nM (IC50), the “SI (selectivity index for MAO-B compared to MAO-A)” value is 55.03 and the remaining activity at 10 µM was -8.77 ± 0.14%.
With `O=C1Nc2ccc(Br)cc2C1=NN=Cc1ccc(OCc2cccc(F)c2)cc1` [ISFB2], on recombinant human MAO-A, the half-maximal inhibitory concentration (IC50) is greater than 40000 nM and the remaining activity at 10 µM turned out to be 88.5 ± 1.38%. Also, on MAO-B [1], the 50% inhibitory concentration (IC50) was 16000 ± 308 nM, the “SI (selectivity index for MAO-B compared to MAO-A)” value is on record as greater than 2.49 and the remaining activity at 10 µM is 57.6 ± 1.1%.
